Source: the RNAGym collection of RNA variant scans (doi:10.1002/anie.201605470)

B1: Osa-1-4 twister ribozyme (parent)
chain: CCGCCUAACACUGCCAAUGCCGGUCCCAAGCCCGGAUAAAAGUGGAGGGGGCGG

Variants of: B1
Assay: self-cleavage, relative activity (ratio to wild type); higher = more cleavage; co-transcriptional
Method in brief: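 A DNA template for a 54-nucleotide Oryza sativa twister ribozyme was synthesised with 97 % wild-type base and 1 % of each other base at the 48 positions downstream of the cleavage site. It was transcribed in vitro for 2 h at 37 °C, allowing co-transcriptional self-cleavage, then reverse-transcribed with a template-switching oligonucleotide, PCR-amplified and deep-sequenced. Cleavage status was scored from reads with or without upstream sequence. Relative activity is fraction cleaved normalised to wild type.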

| Variant | self-cleavage |
| --- | --- |
| C9A G30C | 0.02 |
| C9A G30A | 0.02 |
| C9A G30U | 0.01 |
| C9A U24C | 0.07 |
| C9A U24A | 0.04 |
| C9A U24G | 0.07 |
| C9A G49U | 0.03 |
| C9A G49C | 0.02 |
| C9A G49A | 0.04 |
| C9G G35U | 0.44 |
| C9G G35A | 0.47 |
| C9G G35C | 0.16 |
| A8U G35U | 0.18 |
| A8U G35C | 0.08 |
| A8U G35A | 0.27 |
| C9G | 0.93 |
| C9A | 0.48 |
| A8U U24A | 0.03 |
| A8U U24C | 0.05 |
| A8U U24G | 0.02 |
| A8U G45U | 0.08 |
| A8U G45C | 0.04 |
| A8U G45A | 0.05 |
| A8U U12C | 0.06 |

| Variant | self-cleavage |
| --- | --- |
| A8U U12A | 0.1 |
| A8U U12G | 0.07 |
| C9A G44A | 0.47 |
| C9A G44U | 0.63 |
| C9A G44C | 0.5 |
| A8U G50C | 0.24 |
| A8U G50A | 0.26 |
| A8U G50U | 0.35 |
| C9A G47C | 0.03 |
| C9A G47U | 0.03 |
| C9A G47A | 0.05 |
| C9G G34U | 0.12 |
| C9G G34A | 0.29 |
| C9G G34C | 0.3 |
| C9A G22A | 0.34 |
| C9A G22C | 0.03 |
| C9A G22U | 0.12 |
| C9G G44A | 0.82 |
| C9G G44U | 0.95 |
| C9G G44C | 1.04 |
| C9G G45U | 0.07 |
| C9G G45C | 0.04 |
| C9G G45A | 0.11 |
| C9G G23U | 0.04 |

| Variant | self-cleavage |
| --- | --- |
| C9G G23A | 0.24 |
| C9G G23C | 0.07 |
| A8U G51A | 0.14 |
| A8U G51C | 0.04 |
| A8U G51U | 0.08 |
| A8U G53U | 0.1 |
| A8U G53A | 0.12 |
| A8U G53C | 0.05 |
| A8U G13A | 0.05 |
| A8U G13U | 0.02 |
| A8U G13C | 0.03 |
| C9G G47A | 0.09 |
| A8U G54U | 0.32 |
| A8U G54A | 0.17 |
| A8U G54C | 0.13 |
| C9A G51U | 0.05 |
| C9A G51A | 0.13 |
| C9A G51C | 0.02 |
| C9A G54C | 0.34 |
| C9A G54U | 0.36 |
| C9A G54A | 0.43 |
| A8U G42A | 0.1 |
| A8U G42U | 0.03 |
| A8U G42C | 0.06 |

| Variant | self-cleavage |
| --- | --- |
| A8U G34C | 0.09 |
| A8U G34U | 0.1 |
| A8U G34A | 0.13 |
| C9A U12A | 0.16 |
| C9A U12C | 0.1 |
| C9A U12G | 0.08 |
| C9G G19U | 0.11 |
| C9G G19A | 0.2 |
| C9G G19C | 0.06 |
| A8U U43C | 0.08 |
| A8U U43A | 0.09 |
| A8U U43G | 0.08 |
| C9G G22C | 0.05 |
| C9G G22A | 0.15 |
| C9G G22U | 0.14 |
| C9A G42A | 0.09 |
| C9A G42C | 0.04 |
| C9A G42U | 0.03 |
| A8U G19A | 0.08 |
| A8U G19U | 0.05 |
| A8U G19C | 0.03 |
| A8U U37C | 0.36 |
| A8U U37G | 0.54 |
| A8U U37A | 0.31 |

| Variant | self-cleavage |
| --- | --- |
| C9A G35A | 0.24 |
| C9A G35C | 0.11 |
| C9A G35U | 0.32 |
| A8U G49C | 0.04 |
| A8U G49A | 0.05 |
| A8U G49U | 0.05 |
| C9A G13A | 0.02 |
| C9A G13U | 0.04 |
| C9A G13C | 0.03 |
| C9G G30A | 0.02 |
| C9G G30U | 0.04 |
| C9G G30C | 0.04 |
| C9A G45U | 0.03 |
| C9A G45C | 0.01 |
| C9A G45A | 0.04 |
| A8U G44U | 0.13 |
| A8U G44C | 0.09 |
| A8U G44A | 0.27 |
| A8U G30A | 0.02 |
| A8U G30U | 0.02 |
| A8U G30C | 0.03 |
| A8U C52G | 0.49 |
| A8U C52U | 0.57 |
| C9A U43G | 0.14 |

| Variant | self-cleavage |
| --- | --- |
| C9A U43C | 0.07 |
| C9A U43A | 0.37 |
| A8U G48A | 0.05 |
| A8U G48U | 0.04 |
| A8U G48C | 0.05 |
| C9A G53A | 0.29 |
| C9A G53C | 0.03 |
| C9A G53U | 0.09 |
| C9G G42U | 0.05 |
| C9G G42A | 0.11 |
| C9G G42C | 0.07 |
| C9A U37G | 0.53 |
| C9A U37A | 0.28 |
| C9A U37C | 0.53 |
| C9A G34U | 0.11 |
| C9A G34C | 0.08 |
| C9A G34A | 0.19 |
| A8U U18G | 0.56 |
| A8U U18A | 0.39 |
| A8U U18C | 0.26 |
| C9A G48U | 0.02 |
| C9A G48A | 0.02 |
| C9A G48C | 0.02 |
| A8U G23C | 0.04 |

| Variant | self-cleavage |
| --- | --- |
| A8U G23U | 0.03 |
| A8U G23A | 0.08 |
| C9A G19A | 0.1 |
| C9A G19C | 0.04 |
| C9A G19U | 0.07 |
| C9G G13C | 0.03 |
| C9G G13U | 0.03 |
| C9G G13A | 0.06 |
| C9A G23U | 0.02 |
| C9A G23A | 0.06 |
| C9A G23C | 0.01 |
| A8U G47A | 0.06 |
| A8U G47C | 0.05 |
| A8U G47U | 0.05 |
| C9A U18G | 0.31 |
| C9A U18A | 0.47 |
| C9A U18C | 0.19 |
| A8U G22U | 0.08 |
| A8U G22C | 0.03 |
| A8U G22A | 0.12 |
| C9A G50U | 0.5 |
| C9A G50A | 0.13 |
| C9A G50C | 0.38 |
